Screening results: PubChem, The Scripps Research Institute Molecular Screening Center
NPY-Y2 antag: NPY-Y2 (human) receptor antagonism; NPY-Y2 expressing cells, antagonist mode; 0.99% of 140,000 active; inhibition, % at 2.7 µM;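 note: 0% = vehicle with agonist challenge and 100% = reference antagonist with challenge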
Target sequence (P49146 whole entry, looked up): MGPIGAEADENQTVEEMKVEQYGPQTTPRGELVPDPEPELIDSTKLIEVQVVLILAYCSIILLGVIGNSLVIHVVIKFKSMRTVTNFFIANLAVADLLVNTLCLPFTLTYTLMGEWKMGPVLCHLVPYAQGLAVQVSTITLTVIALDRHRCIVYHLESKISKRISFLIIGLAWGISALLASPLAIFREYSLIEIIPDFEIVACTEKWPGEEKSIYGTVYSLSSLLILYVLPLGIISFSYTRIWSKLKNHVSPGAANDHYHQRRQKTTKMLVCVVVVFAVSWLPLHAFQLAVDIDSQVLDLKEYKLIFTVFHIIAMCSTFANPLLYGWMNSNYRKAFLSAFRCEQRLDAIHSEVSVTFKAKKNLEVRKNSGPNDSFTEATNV
Wee1 stabilizer: inhibitors of human Wee1 degradation | HeLa Luc-Wee1K328M stability, luciferase luminescence; 100% = proteasome inhibitor MG132 effect | 1.2% of 220,000 active | P30291 | reporter increase, % at 5 µM;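 active = activation above the mean of all tested compounds plus 3 SD, set per screening run, cut at about 8.8% in these data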;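 note: cells exposed to compound for 20 h before luminescence read; 0% = DMSO alone and 100% = MG132 at 30 µM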
NPY-Y1 antag: NPY-Y1 (human) receptor antagonism. inhibition, % at 3.6 µM. 1% of 200,000 active. HEK293-CNG Y1 cells, membrane potential fluorescence; NPY at EC95, then isoproterenol;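 active = inhibition above the campaign mean inhibition of all tested compounds plus 3 SD, cut at about 20% in these data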;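 note: 0% = DMSO wells given NPY plus isoproterenol and 100% = isoproterenol alone without NPY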
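Material: HEK293 Y1/CNG channel cell line | Also added: NPY (25 nM), isoproterenol (1 µM), Ro 20-1724 (25 µM) | Compound: One concentration, 3.6 µM, in 0.4% DMSO | Schedule: 3 h dye uptake, 1 h room-temperature compound, 45 min post-isoproterenol | Signal: Membrane-potential fluorescent dye readout | Read-out: % inhibition of NPY effect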
NPY2 pot ag: potentiates or activates human NPY-Y2 receptor. cells expressing NPY-Y2, potentiator/agonist read-out. activation, % at 3.6 µM. 0.45% of 220,000 active. AID 1359; in the data active = activation above about 27%;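 note: cells stimulated with NPY near EC25 plus isoproterenol at EC100; 0% = vehicle plus submaximal agonist and 100% = vehicle plus saturating agonist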
Hsp70 activator: Hsp70 transcriptional activation, primary screen | HeLa Hsp70 promoter luciferase reporter, luminescence; scaled: vehicle 0, proteasome-inhibitor control 100% | activation, % at 10 µM | 0.04% of 200,000 active | AID 1203;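 active = activation above the mean across all tested compounds plus 3 SD, cutoff set per campaign, cut at about 5.5% in these data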;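 note: 100% = MG132 at 30 µM as the positive control and 0% = DMSO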
NPY-Y1 PAM-ag: potentiates or activates human NPY-Y1 receptor; NPY-Y1 expressing cells, potentiator/agonist activation; activation, % at 3.6 µM; AID 1304; 0.37% of 220,000 active; in the data active = activation above about 33%, passing the limit was not always enough;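 note: cells stimulated with NPY at EC10 then isoproterenol at EC100; 0% = low agonist plus stimulus and 100% = saturating agonist plus stimulus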
NPY1 antag conf: confirmation of human neuropeptide Y receptor Y1 antagonists | shares compounds with NPY-Y1 antag | inhibition, % at 3.6 µM | HEK293-CNG NPY-Y1, membrane potential fluorescence, cAMP; NPY challenge against isoproterenol-raised cAMP | AID 1254 | 21% of 1,200 active; in the data active = inhibition above about 20%;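 note: 0% = vehicle with agonist plus stimulus and 100% = stimulus alone without agonist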
NPY-Y2 antag ct: counter-screen for NPY-Y1 antagonists: human NPY-Y2 antagonism; shares compounds with NPY-Y1 antag; inhibition, % at 3.6 µM; HEK293 NPY-Y2 CNG membrane potential fluorescence; cells given NPY, then isoproterenol; 28% of 1,200 active; AID 1255;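 note: 0% = DMSO with agonist challenge and 100% = reference antagonist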
* hit, by the source's call; · = not tested or not shown. Rows were chosen to be rich in hits. Some 3% of all compounds tested hit in one or more screens of this group. Cut-off read from the data, not from the text of the source, unless noted: active = inhibition above about 17%; inactive = the rest.

SMILES	NPY-Y2 antag	Wee1 stabilizer	NPY-Y1 antag	NPY2 pot ag	Hsp70 activator	NPY-Y1 PAM-ag	NPY1 antag conf	NPY-Y2 antag ct
Cc1ccc(-c2nnn(CC(=O)N(Cc3cccs3)C(C(=O)NC(C)(C)C)c3ccco3)n2)o1 (stereo not given)	7	-3	12	-2	0	-34	·	·
COc1cccc(-n2nnc3c(=O)n(Cc4ccccc4F)cnc32)c1	12	1	30*	-10	0	-48	9	7
CCOc1ccc(NC2c3ccccc3C(=O)N2Cc2ccc3c(c2)OCO3)cc1 (stereo not given)	2	-1	-3	6	0	-4	·	·
CC1CC1c1ccc(/C=C(\C#N)C(=O)Nc2ccccc2Cl)o1 (stereo not given)	5	3	23*	-3	0	-2	11	8
Cc1ccccc1OCCNC(=O)/C=C/c1ccc([N+](=O)[O-])cc1	8	7	20*	-6	0	-14	10	10
COc1cc(/C=C2\SC(=Nc3ccc(O)cc3)NC2=O)cc(OC)c1O	·	-1	8	-2	0	9	·	·
O=C(O)c1ccc(NC(=S)Nc2ccccc2)cc1	0	-1	0	8	0	15	·	·
O=C(C1CC1)N(CCN(Cc1ccccc1)C(=O)C1CC1)Cc1ccccc1	16	0	55*	-9	0	-26	40*	24*
CCc1ccc(-c2nc(CN3CCC(C(=O)NCCc4ccc(OC)c(OC)c4)CC3)c(C)o2)cc1	13	-1	28*	-25	0	-56	4	16
CC(=O)c1cc2c(cc1NS(=O)(=O)c1ccccc1F)OCO2	·	0	-5	7	0	12	·	·
CCOC(=O)c1cnc(SCCc2ccccc2)nc1N	8	1	21*	-19	0	-2	8	7
CC(=O)N(CCC(Cc1ccccc1)c1ccc2c(c1)OCO2)Cc1ccc(Cl)cc1 (stereo not given)	9	1	12	-18	0	-7	·	·
CN(C)c1ccnc(SCc2ccccc2Cl)c1C#N	8	2	28*	-43	0	-93	16	29*
Cc1ccccc1OCCN(C#N)c1nc(N(C)C)nc(N(C)C)n1	·	-3	28*	-28	0	-51	12	19*
COC(=O)CNC(=O)CCc1nnc(C2(c3ccc(Cl)cc3)CCC2)o1	·	0	3	7	0	9	·	·
CC(=O)NCCNS(=O)(=O)c1ccc(C)c([N+](=O)[O-])c1	·	-1	2	-5	0	13	·	·
CN(C)/C=C1/C=C(C=O)OC1=O	·	-1	·	0	·	6	·	·
CC(=O)c1ccc(NC(=O)c2noc3c2CCCCC3)cc1	1	7	-5	-27	0	0	·	·
CSc1ccccc1NC(=O)CSCc1ccc(Br)cc1	12	-1	27*	-20	0	-23	1	5
Cc1cccc2cc(CN(Cc3ccccc3)C(=S)NCCCN(C)C)c(=O)[nH]c12	·	2	28*	-28	0	-62	8	14
C=C(C)Cn1c(CCn2c3ccccc3c3ccccc32)n[nH]c1=S	4	-3	5	-2	0	0	·	·
O=C1OC(c2cccc([N+](=O)[O-])c2)C2(CCCC2)C(=O)C12CCCCC2 (stereo not given)	3	3	2	3	0	-6	·	·
CC(=O)N(Cc1ccc(Br)cc1)c1cccc(C)c1C	·	4	33*	2	0	-11	1	5
CCCCCCC(=O)Nc1c2c(nc3ccccc13)N(C)CC2	10	1	24*	0	0	-35	6	8
COc1ccc2c(c1)C(C)=CC(C)(C)N2S(=O)(=O)c1ccc(C)cc1	·	-3	36*	7	0	-1	18	15
SMILES	NPY-Y2 antag	Wee1 stabilizer	NPY-Y1 antag	NPY2 pot ag	Hsp70 activator	NPY-Y1 PAM-ag	NPY1 antag conf	NPY-Y2 antag ct
COc1ccc(NC(=O)Nc2ccccc2F)cc1Cl	·	4	2	3	0	-1	·	·
COc1ccc(CN2C(=O)c3ccccc3C2C(=O)NC2CCCC(C)C2C)c(OC)c1 (stereo not given)	·	1	36*	-8	0	-16	10	7
CCN1CCN(C(=O)Nc2cccc(C(F)(F)F)c2)CC1	-1	0	2	3	0	-16	·	·
CCN(CC)CCCN=C(C)C1=C(O)c2ccccc2C1=O	·	-2	·	21	·	18	·	·
O=c1[nH]c(CSc2nnc(-c3ccccc3)n2C2CCCCC2)nc2ccccc12	0	-1	30*	10	0	-4	-2	0
C#CCOCCOCCOCCNc1nc(N2CCN(C(=O)[C@H](CCCCN)n3cc([C@@H](N)CC(C)C)nn3)CC2)nc(N2CCN(C(=O)[C@H](CCCCN)n3cc([C@@H](N)CC(C)C)nn3)CC2)n1	·	-1	-1	11	0	12	·	·
Cc1ccc(S(=O)(=O)Nc2cc(C)nn2-c2ccccc2)cc1	2	-3	33*	7	0	-11	-1	-1
CCOC(=O)C1=C(C)NC2=C(C(=O)CCC2)C1c1cc(OC)ccc1OC (stereo not given)	-2	-1	-2	6	0	-9	·	·
O=C(Nc1ccc(F)cc1)c1sc2cc(C(F)(F)F)cnc2c1-c1cccs1	8	-1	23*	-36	0	-68	12	17
Cc1cccc(C)c1NC(=S)N(Cc1ccccc1)Cc1cccs1	·	3	38*	-18	0	-28	17	20*
CCCS(=O)(=O)N1CCN(Cc2ccc3c(c2)c2ccccc2n3CC)CC1	5	3	4	-8	0	-39	·	·
CCN1C(=O)C(NC(C)=O)c2cc(Br)ccc21 (stereo not given)	9	0	13	6	0	-15	·	·
CC(C)N(CCNCC(O)COc1ccc(C(C)(C)c2ccccc2)cc1)C(C)C (stereo not given)	·	1	25*	-6	0	-22	14	26*
COc1cc(Cl)cc2c1Sc1ccccc1/C2=C/CCN(C)C	9	-1	16	-23	0	-17	·	·
C/C(=N\O)C(C)(C)Nc1ccc(Cl)cc1	·	-2	·	9	·	14	·	·
